Data set [1] is classed as in vivo, human. The method in brief:
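Routine TDM of trough serum sunitinib and N-desethyl sunitinib in one patient, reported as total concentration (the sum of both); the clinical target trough is 50-100 ng/ml. Sampling: immediately before dasatinib and on days 7, 32, 70 and 84. Sunitinib was given orally at 14 days on/7 days off: 50 mg/day, 37.5 mg/day from day 18, then 50/37.5 mg/day alternately from day 81.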

The format of data set [2] is in vivo, human. The method in brief:
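Serum from the patient was taken 8 h after dasatinib dosing, using the residue of samples drawn for sunitinib TDM, and assayed later by LC-MS/MS (LLOQ 0.5 ng/ml). Samples were from days 7, 32 and 84. Oral dasatinib was given at 60 mg/day, then 50 mg/day from day 28, alongside sunitinib; esomeprazole magnesium was a concomitant drug.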
The source holds these as a separate data set.

For data set [3], the system named is chronic myeloid leukemia (CML). The data set can be described thus: Response of chronic myeloid leukemia to dasatinib in the patient. The class given is in vivo, human. The following applies: day 154 after starting dasatinib; BCR::ABL1^IS≤1%. The method in brief:
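Patient with chronic-phase CML took oral dasatinib at 60 mg/day from day 1. Cytogenetic response was defined as BCR::ABL1IS≤1% and assessed on day 154.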

In a further data set the test system is CYP3A4. The note with it: cited from earlier work.
The conditions of data set [4]: cited from earlier work.
For data set [5] the following is noted: rats; ketoconazole combined with sunitinib; cited from earlier work.
A further data set can be described thus: Adverse events. In kind it is in vivo, human. The note with it: day -30; sunitinib 50 mg/day alone. The method in brief:
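Single patient with metastatic renal cell carcinoma on oral sunitinib monotherapy, 14 days on/7 days off, before dasatinib started (day 1). Adverse events graded by CTCAE. Hand-foot skin reaction was managed with heparinoid cream and diarrhea with bifidobacterial powder.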

Data set [6] relates to metastatic renal cell carcinoma (mRCC). In words: Course of metastatic renal cell carcinoma under sunitinib in the patient. In kind it is in vivo, human. The note with it: day 186; led to change from sunitinib to axitinib.
For data set [7] the following is noted: clinical practice, sum of sunitinib and N-desethyl sunitinib; cited from earlier work.
[8] abbreviates: day 7, sunitinib 50 mg/day with dasatinib 60 mg/day.
Setting [9] is: day 32, sunitinib 37.5 mg/day with dasatinib 50 mg/day.
The mark [10] stands for this setting: day 84, sunitinib 50.0 and 37.5 mg/day alternately with dasatinib 50 mg/day.
Setting [11] is: immediately before starting dasatinib, sunitinib 50 mg/day alone, 14 days on/7 days off.

This is an account of results in article PMC11843194 (Experimental and Therapeutic Medicine, 2025).

Read-outs that look alike come from different tables or passages of the source.

Consider `Cc1nc(Nc2ncc(C(=O)Nc3c(C)cccc3Cl)s2)cc(N2CCN(CCO)CC2)n1` [dasatinib], for which the “effect of dasatinib combination on sunitinib serum concentration” value in data set [1] (day 7 versus before dasatinib, sunitinib 50 mg/day) is on record as “no change”. In addition, the dasatinib serum concentration is 1.16 ng/mL in [2] (day 7, 8 h after administration, dasatinib 60 mg/day with sunitinib) and 2.75 ng/mL in [2] (day 84, 8 h after administration, dasatinib 50 mg/day with sunitinib). In [2] (male, human, serum, oral, 50 mg/day), this molecule displayed a concentration at 8 h of 3 ng/mL. Also, in data set [3], the “response for CML” value was “complete cytogenetic response”. Besides, the CYP3A4 inhibition entry with CYP3A4 was “moderate”. Besides, the solubility result in [4] is on record as “pH-dependent”.
As to `CC(=O)N1CCN(c2ccc(OCC3COC(Cn4ccnc4)(c4ccc(Cl)cc4Cl)O3)cc2)CC1` (centres unmarked) [ketoconazole], in data set [5], the “effect of combination on the concentration of sunitinib” value is given as “significantly increased”.
In the case of `CCNCCNC(=O)c1c(C)[nH]c(/C=C2\C(=O)Nc3ccc(F)cc32)c1C` [N-desethyl sunitinib], the trough serum concentration in [1] (setting [8]) worked out at 12.2 ng/mL; in data set [1] (setting [9]) it was 4.7 ng/mL; in data set [1] (setting [10]), 7.4 ng/mL; in data set [1] (setting [11]) it was 13.7 ng/mL.
With `CCN(CC)CCNC(=O)c1c(C)[nH]c(/C=C2\C(=O)Nc3ccc(F)cc32)c1C` [sunitinib], the trough serum concentration in data set [1] (setting [8]) is 64.9 ng/mL; in data set [1] (setting [9]), 28.6 ng/mL; in [1] (setting [10]) it was 38.7 ng/mL; in data set [1] (setting [11]), 63.7 ng/mL. Besides, in “Adverse events”, the “diarrhea, CTCAE grade” value worked out at 1. Moreover, the “hand-foot skin reaction (HFSR), CTCAE grade” value in “Adverse events” is 1. Also, the “course of RCC metastases” value in [6] is “pancreatic and left adrenal metastases were enlarged”. Further, the “target trough concentration as total sunitinib concentration” value in data set [7] is 50 to 100 ng/mL.
